Laboratory results as given in ChEMBL document CHEMBL1137699, “Synthesis, antibacterial and anticonvulsant evaluations of some cyclic enaminones” (Eur J Med Chem, 2009).
Values after ≈ are worked out from the molar mass of the structure shown. Active and inactive are the calls of the source. The rule behind the calls is not given here.

Columns and labels:
[1] = test system: Mus musculus; test: Anticonvulsant activity against maximal electroshock-induced seizures in mouse at 300 mg/kg, ip; type: functional, organism-based; set-up: dose 300 mg/kg
[2] = test system: Mus musculus; test: Anticonvulsant activity against subcutaneous pentylenetetrazole-induced seizures in mouse at 300 mg/kg, ip; type: functional, organism-based; set-up: dose 300 mg/kg
[3] = test system: Staphylococcus aureus; test: Antibacterial activity against methicillin-susceptible Staphylococcus aureus clinical isolate after 18 hrs by NCCLS M7-A4 method; type: functional
Outline: (§1)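 Test compounds dissolved in 80% DMSO in water. Clinical isolates came from a MRSA reference laboratory culture collection. Final inoculum 10^7 CFU/ml, incubated 35 °C for 18 h. MIC taken as the lowest concentration completely inhibiting growth. Reference strains S. aureus ATCC 25923, S. epidermidis ATCC 12228 and E. faecalis ATCC 29212 served as test controls.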

[4] = test system: Staphylococcus; test: Antibacterial activity against methicillin-sensitive coagulase-negative Staphylococcus clinical isolate after 18 hrs by NCCLS M7-A4 method; type: functional; outline: as §1
[5] = test system: Haemophilus influenzae; test: Antibacterial activity against Haemophilus influenzae clinical isolate after 18 hrs by NCCLS M7-A4 method; type: functional
Outline: (§2)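 Agar dilution on Mueller–Hinton agar with 5% sheep blood, per NCCLS/CLSI. Compounds were dissolved in 80% DMSO in water and tested over 0.12–16. Incubation was 35 °C for 18 h. MIC was read as the lowest concentration completely inhibiting growth. Line 4 used clinical isolates (n = 7 for H. influenzae).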

[6] = test system: Streptococcus pneumoniae; test: Antibacterial activity against Streptococcus pneumoniae clinical isolate after 18 hrs by NCCLS M7-A4 method; type: functional; outline: as §2
[7] = test system: Enterococcus; test: Antibacterial activity against vancomycin-sensitive Enterococcus clinical isolate after 18 hrs by NCCLS M7-A4 method; type: functional; outline: as §1
[8] = test system: Escherichia coli; test: Antibacterial activity against Escherichia coli ATCC 25922 after 18 hrs by NCCLS M7-A4 method; type: functional, organism-based
Outline: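 Reference E. coli strain tested by NCCLS/CLSI agar dilution. Compounds were in 80% DMSO in water over a 0.12–16 dilution range, incubated at 35 °C for 18 h.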

[9] = test system: Staphylococcus aureus; test: Antibacterial activity against Staphylococcus aureus ATCC 25923 after 18 hrs by NCCLS M7-A4 method; type: functional, organism-based
Outline: (§3)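 Agar dilution on Mueller–Hinton agar, following NCCLS (now CLSI) guidance. Test compounds were dissolved in 80% DMSO in water and tested at 0.12 to 16. Plates were incubated at 35 °C for 18 h. The MIC was the lowest concentration giving complete growth inhibition.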

[10] = test system: Staphylococcus epidermidis; test: Antibacterial activity against Staphylococcus epidermidis ATCC 12228 after 18 hrs by NCCLS M7-A4 method; type: functional, organism-based; outline: as §3
[11] = test system: Enterococcus faecalis; test: Antibacterial activity against Enterococcus faecalis ATCC 29212 after 18 hrs by NCCLS M7-A4 method; type: functional, organism-based; outline: as §3
[12] = test system: Haemophilus influenzae; test: Antibacterial activity against Haemophilus influenzae ATCC 49247 after 18 hrs by NCCLS M7-A4 method; type: functional, organism-based; outline: as §2
[13] = test system: Staphylococcus aureus; test: Antibacterial activity against methicillin-resistant Staphylococcus aureus clinical isolate after 18 hrs by NCCLS M7-A4 method; type: functional; outline: as §1
[14] = test system: Staphylococcus; test: Antibacterial activity against methicillin-resistant coagulase-negative Staphylococcus clinical isolate after 18 hrs by NCCLS M7-A4 method; type: functional; outline: as §1
[15] = test system: Enterococcus; test: Antibacterial activity against vancomycin-resistant Enterococcus clinical isolate after 18 hrs by NCCLS M7-A4 method; type: functional; outline: as §1
[16] = test system: Mus musculus; test: Anticonvulsant activity against subcutaneous pentylenetetrazole-induced seizures in mouse at >100 to 300 mg/kg, ip; type: functional, organism-based; set-up: dose 300 mg/kg
[17] = test system: Mus musculus; test: Anticonvulsant activity against maximal electroshock-induced seizures in mouse at <=100 mg/kg, ip; type: functional, organism-based
[18] = test system: Mus musculus; test: Anticonvulsant activity against subcutaneous pentylenetetrazole-induced seizures in mouse at <=100 mg/kg, ip; type: functional, organism-based

| Compound | Activity [1] | Activity [2] | MIC [4] [µg/mL] | MIC [5] [µg/mL] | MIC [7] [µg/mL] | Activity [8] | Activity [9] | Activity [10] | Activity [11] | Activity [12] | also measured |
| --- | --- | --- | --- | --- | --- | --- | --- | --- | --- | --- | --- |
| COC(=O)C1C(=O)C=C(NCCc2ccccc2)CC1c1ccccc1 (stereo not given) | inactive | inactive |  |  |  |  |  |  |  |  |  |
| COC(=O)C1C(=O)C=C(NC[C@H]2CN(c3ccc(N4CCOCC4)c(F)c3)C(=O)O2)CC1C (stereo not given in full) | inactive | inactive | > 16 | > 16 | > 16 | inactive | inactive | inactive | inactive | inactive | MIC [3]: > 16 µg/mL; MIC [6]: > 16 µg/mL |
| CCOC(=O)C1C(=O)C=C(Nc2ccc(O)cc2)CC1c1ccccc1 (stereo not given) | inactive | inactive |  |  |  |  |  |  |  |  |  |
| COC(=O)C1C(=O)C=C(Nc2ccc(N3CCOCC3)c(F)c2)CC1c1ccccc1 (stereo not given) | inactive | inactive |  |  |  |  |  |  |  |  |  |
| CCOC(=O)C1C(=O)C=C(NCCCCc2ccccc2)CC1c1ccccc1 (stereo not given) | inactive | inactive |  |  |  |  |  |  |  |  |  |
| CCOC(=O)C1C(=O)C=C(Nc2ccc(F)cc2)CC1c1ccccc1 (stereo not given) | inactive | inactive |  |  |  |  |  |  |  |  |  |
| CC(=O)NC[C@H]1CN(c2ccc(N3CCOCC3)c(F)c2)C(=O)O1 [LINEZOLID] |  |  | 0.5 (≈ 1.48 µM) | 8 (≈ 23.7 µM) | 1 (≈ 2.96 µM) | inactive | inactive | inactive | inactive | inactive | MIC [13]: 0.5 µg/mL (≈ 1.48 µM); MIC [14]: 0.5 µg/mL (≈ 1.48 µM); MIC [15]: 1 µg/mL (≈ 2.96 µM) |
| COC(=O)C1C(=O)C=C(Nc2ccc(Cl)cn2)CC1c1ccccc1 (stereo not given) | inactive | inactive |  |  |  |  |  |  |  |  |  |
| COC(=O)C1C(=O)C=C(N2CCCC2)CC1c1ccccc1 (stereo not given) | inactive | inactive |  |  |  |  |  |  |  |  |  |
| CCOC(=O)C1C(=O)C=C(N2CCOCC2)CC1C (stereo not given) |  |  |  |  |  |  |  |  |  |  | Activity [16]: Active |
| CCOC(=O)C1C(=O)C=C(Nc2ccccc2)CC1c1ccccc1 (stereo not given) | inactive | inactive |  |  |  |  |  |  |  |  |  |
| CN[C@H](CC(C)C)C(=O)N[C@H]1C(=O)N[C@@H](CC(N)=O)C(=O)N[C@H]2C(=O)N[C@H]3C(=O)N[C@H](C(=O)N[C@H](C(=O)O)c4cc(O)cc(O)c4-c4cc3ccc4O)[C@H](O)c3ccc(c(Cl)c3)Oc3cc2cc(c3O[C@@H]2O[C@H](CO)[C@@H](O)[C@H](O)[C@H]2O[C@H]2C[C@](C)(N)[C@H](O)[C@H](C)O2)Oc2ccc(cc2Cl)[C@H]1O [VANCOMYCIN] |  |  | 1 (≈ 0.69 µM) | > 32 | 1 (≈ 0.69 µM) | inactive | inactive | inactive | inactive | inactive | MIC [14]: 2 µg/mL (≈ 1.38 µM); MIC [6]: 0.25 µg/mL (≈ 0.173 µM); MIC [15]: 8 µg/mL (≈ 5.52 µM) |
| CCOC(=O)C1C(=O)C=C(Nc2ccc(N3CCOCC3)c(F)c2)CC1C (stereo not given) | inactive | inactive | > 16 | > 16 | > 16 | inactive | inactive | inactive | inactive | inactive | MIC [3]: > 16 µg/mL; MIC [6]: > 16 µg/mL |
| COC(=O)C1C(=O)C=C(N2CCN(c3ccc([N+](=O)[O-])cc3F)CC2)CC1c1ccccc1 (stereo not given) | inactive | inactive |  |  |  |  |  |  |  |  |  |
| CCOC(=O)C1C(=O)C=C(Nc2ccc(Br)cc2)CC1C (stereo not given) |  |  |  |  |  |  |  |  |  |  | Activity [17]: Active; Activity [18]: Active |
| CCOC(=O)C1C(=O)C=C(Nc2ccc(N3CCOCC3)c(F)c2)CC1c1ccccc1 (stereo not given) | inactive | inactive | > 16 | > 16 | > 16 | inactive | inactive | inactive | inactive | inactive | MIC [3]: > 16 µg/mL; MIC [6]: > 16 µg/mL |
| O=C1O[C@@H](Cn2ccnn2)CN1c1ccc(N2CCOCC2)c(F)c1 |  |  | 1 (≈ 2.88 µM) | 32 (≈ 92.1 µM) | 0.5 (≈ 1.44 µM) | inactive | inactive | inactive | inactive | inactive | MIC [3]: 0.5 µg/mL (≈ 1.44 µM); MIC [13]: 0.5 µg/mL (≈ 1.44 µM); MIC [14]: 0.5 µg/mL (≈ 1.44 µM); MIC [6]: 0.5 µg/mL (≈ 1.44 µM); MIC [15]: 0.5 µg/mL (≈ 1.44 µM) |
| CCOC(=O)C1C(=O)C=C(N2CCN(c3ccc([N+](=O)[O-])cc3F)CC2)CC1C (stereo not given) | inactive | inactive |  |  |  |  |  |  |  |  |  |
| CCOC(=O)C1C(=O)C=C(Nc2ccc(N3CCN(C(=O)OC(C)(C)C)CC3)c(F)c2)CC1c1ccccc1 (stereo not given) | inactive | inactive |  |  |  |  |  |  |  |  |  |
| COC(=O)C1C(=O)C=C(NC[C@H]2CN(c3ccc(N4CCOCC4)c(F)c3)C(=O)O2)CC1c1ccccc1 (stereo not given in full) | inactive | inactive | > 16 | > 16 | > 16 | inactive | inactive | inactive | inactive | inactive | MIC [3]: > 16 µg/mL; MIC [6]: > 16 µg/mL |
| COC(=O)C1C(=O)C=C(Nc2ccc(F)cc2)CC1c1ccccc1 (stereo not given) | inactive | inactive |  |  |  |  |  |  |  |  |  |
